# EP2 mod – EP2 receptor (human) modulation | AID 940 | EP2-expressing cells, cAMP HTRF FRET, PGE2 co-stimulation | induction, % at 25 µM | 260,000 tested, 0.83% active | P43116;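 active = compounds whose cAMP rise, as percent of the full-agonist control response, exceeds 60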;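 note: rat C6 glioma line stably carrying human EP2 under a CMV promoter; the protocol text gives 20 µM as final concentration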
# NPY-Y1 antag – antagonists of human neuropeptide Y receptor Y1 | P25929 | HEK293-CNG Y1 cells, membrane potential fluorescence; NPY at EC95, then isoproterenol | inhibition, % at 3.6 µM | 200,000 tested, 1% active;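 active = inhibition above the campaign mean inhibition of all tested compounds plus 3 SD, cut at about 20% in these data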
#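 Test system: HEK293 cells co-expressing NPY Y1 receptor and cyclic-nucleotide gated channel; Also added: NPY (25 nM), isoproterenol (1 µM), Ro 20-1724 (25 µM); Compound dosing: one concentration, 3.6 µM, in 0.4% DMSO; Timing: dye 3 h, compound 60 min room temperature, stimulation 45 min; Technique: Membrane-potential fluorescent dye readout.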
# NPY-Y2 PAM-ag – human NPY-Y2 potentiation or agonism, primary screen; P49146; activation, % at 3.6 µM; cells expressing NPY-Y2, potentiator/agonist read-out; 220,000 tested, 0.45% active; in the data active = activation above about 27%;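 note: cells stimulated with NPY near EC25 plus isoproterenol at EC100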
# Target sequence (P49146 whole entry, looked up): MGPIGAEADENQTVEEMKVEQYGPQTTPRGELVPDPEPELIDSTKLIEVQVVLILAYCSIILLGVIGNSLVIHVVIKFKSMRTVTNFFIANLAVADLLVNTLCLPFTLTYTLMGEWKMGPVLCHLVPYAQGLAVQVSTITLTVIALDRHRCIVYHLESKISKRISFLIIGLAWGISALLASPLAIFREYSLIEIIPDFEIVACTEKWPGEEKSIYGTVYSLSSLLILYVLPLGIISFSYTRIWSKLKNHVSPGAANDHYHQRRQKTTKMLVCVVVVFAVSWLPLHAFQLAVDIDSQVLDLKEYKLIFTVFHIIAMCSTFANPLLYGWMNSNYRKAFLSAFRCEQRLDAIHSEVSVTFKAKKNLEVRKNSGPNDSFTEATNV
# EP2 antag – EP2 receptor (human) inhibition; inhibition, % at 25 µM; 260,000 tested, 0.52% active; C6 glioma cells expressing human EP2, cAMP TR-FRET; cells stimulated with saturating PGE2; P43116;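 active = percent inhibition above 40 after rounding to a whole number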;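 note: rat C6 glioma host cells with rolipram phosphodiesterase inhibitor present; the protocol text gives 20 µM as final concentration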
# NPY-Y1 PAM-ag – potentiates or activates human NPY-Y1 receptor. P25929. NPY-Y1 expressing cells, potentiator/agonist activation. activation, % at 3.6 µM. 220,000 tested, 0.37% active; in the data active = activation above about 33%, passing the limit was not always enough;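 note: cells stimulated with NPY at EC10 then isoproterenol at EC100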
# NPY-Y2 antag – blocks the human neuropeptide Y Y2 receptor; P49146; NPY-Y2 expressing cells, antagonist mode; inhibition, % at 2.7 µM; 140,000 tested, 0.99% active; in the data active = inhibition above about 17%
# NPY-Y1 confirm – confirmation of human NPY-Y1 receptor potentiators or agonists; shares compounds with NPY-Y1 PAM-ag; cell-based NPY-Y1 potentiator/agonist assay; activation, % at 3.6 µM; 280 tested, 20% active; AID 1546; in the data active = activation above about 45%;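 note: cells challenged with NPY at its EC10 plus isoproterenol stimulus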
# NPY-Y2 counter – potentiates or activates NPY-Y2, counter-screen for NPY-Y1 hits | shares compounds with NPY-Y1 PAM-ag | HEK293-CNG cells, membrane-potential fluorescence (FLIPR), 1536-well | activation, % at 3.6 µM | 280 tested, 20% active | AID 1649; in the data active = activation above about 33%
# NPY-Y1 agonist – activates human NPY-Y1, counter-screen for NPY-Y1 potentiators | activation, % at 3.6 µM | 280 tested, 50% active | shares compounds with NPY-Y1 PAM-ag | AID 1697 | HEK293 Y1-CNGC, membrane potential fluorescence, agonist mode;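 active = percent activation above the mean of DMSO-only control wells plus 3 SD of those wells, cut at about 18% in these data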;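 note: cells challenged with isoproterenol plus Ro 20-1724 with no NPY in test wells; Y1 agonism lowers isoproterenol-driven cAMP and reduces probe fluorescence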
# NPY-Y2 agonist – human NPY-Y2 agonism as NPY-Y1 counter-screen; shares compounds with NPY-Y1 PAM-ag; HEK293 Y2-CNGC, membrane potential fluorescence, agonist mode; activation, % at 3.6 µM; 280 tested, 67% active; AID 1698;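 active = activation above the solvent-only control wells' mean plus 3 SD, cut at about 11% in these data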;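 note: agonism lowers cAMP so well fluorescence drops in active wells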
# CNGC counter – blocks cyclic nucleotide gated channel in NPY-Y1 counter-screen | inhibition, % at 3.6 µM | 280 tested, 42% active | HEK293-CNG parental, isoproterenol cAMP, membrane potential fluorescence | shares compounds with NPY-Y1 PAM-ag;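 active = inhibition above the mean of stimulated solvent-only control wells plus 3 SD, cut at about 22% in these data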
# Hits are given with their value; i = inactive; nt = no result given. Hits are enriched below; roughly 2.8% of the tested compounds scored in any of these assays.
SMILES,EP2 mod,NPY-Y1 antag,NPY-Y2 PAM-ag,EP2 antag,NPY-Y1 PAM-ag,NPY-Y2 antag,NPY-Y1 confirm,NPY-Y2 counter,NPY-Y1 agonist,NPY-Y2 agonist,CNGC counter
COc1ccc(OC)c2sc(NC(=O)c3ccc(S(=O)(=O)N(C)C)cc3)nc12,i,i,i,i,34,i,i,i,i,18,i
CCOC(=O)/C=C/C(=O)Nc1ccc(Oc2ccccc2)cc1,i,i,i,i,39,nt,i,i,i,19,25
C/C(=N\Nc1ccc([N+](=O)[O-])cc1)c1ccc(C#N)cc1,i,nt,i,i,i,nt,nt,nt,nt,nt,nt
Cc1cc(C)c(NC(=O)c2ccc(CN3CCc4ccccc4C3)cc2)c(C)c1,i,i,i,i,57,i,i,i,i,i,i
CCCc1cc(C(=O)N[C@@H](Cn2nc(-c3cccs3)ccc2=O)C(C)C)no1,i,nt,nt,i,nt,nt,nt,nt,nt,nt,nt
CCC(=O)c1cn(CC(=O)Nc2cc(OC)ccc2OC)c2ccccc12,i,nt,nt,i,nt,nt,nt,nt,nt,nt,nt
COc1ccc(-c2sc(NC(C)=O)nc2-c2ccccc2)cc1,i,i,i,i,i,i,nt,nt,nt,nt,nt
C[N+]1(C)C[C@H](O)[C@H](C(=O)[O-])C1,i,nt,nt,i,nt,nt,nt,nt,nt,nt,nt
CC1CN(c2nc3c(c(=O)[nH]2)CCN(Cc2ccc(C(F)(F)F)cc2)C3)CC(C)O1 (centres undefined),i,nt,nt,i,nt,nt,nt,nt,nt,nt,nt
N#CC(C#N)=NNc1ccc([N+](=O)[O-])cc1,i,nt,i,i,51,nt,i,i,37,36,32
O=C(CSc1nc(C2CC2)nc2sc3c(c12)CCCC3)Nc1ccccc1F,i,nt,nt,i,nt,nt,nt,nt,nt,nt,nt
O=C1NC(=NCc2ccccc2)S/C1=C\c1ccccc1,i,i,i,i,i,i,nt,nt,nt,nt,nt
COc1ccc(OC)c(C(C(=O)NC2CCCC2)N(C(=O)Cc2cccs2)C2CC2)c1 (centres undefined),i,nt,nt,i,nt,nt,nt,nt,nt,nt,nt
Cc1cc(C)nc(NNC(=O)c2ccc(Cl)cc2)n1,i,nt,nt,i,nt,nt,nt,nt,nt,nt,nt
Cc1cccc(Nc2c(-c3ccc(O)cc3)nc3ncccn23)c1,i,i,i,i,40,nt,i,i,i,31,23
CCOc1ccc(-n2c(SCC(=O)Nc3ccc(N(C)C)cc3)nc3ccccc3c2=O)cc1,i,nt,nt,i,nt,nt,nt,nt,nt,nt,nt
CCCCn1nnc(NC(=O)C(c2ccccc2)c2ccccc2)n1,i,i,i,i,64,nt,i,i,i,i,i
COC(=O)CN1C(=S)N(c2ccc(F)cc2)C(=O)C1CC(=O)Nc1ccc(F)cc1 (centres undefined),i,nt,i,i,i,nt,nt,nt,nt,nt,nt
COc1ccc(CNC(=O)[C@H]2C[C@@H](c3ccc(OC)c(OC)c3)NS(=O)(=O)N2C)cc1,i,nt,nt,nt,nt,nt,nt,nt,nt,nt,nt
CC1CCc2c(sc3ncn4c(=O)n(CC(N)=O)nc4c23)C1 (centres undefined),i,nt,nt,nt,nt,nt,nt,nt,nt,nt,nt
CN(C)S(=O)(=O)c1ccc(S(=O)(=O)N(Cc2ccco2)Cc2ccccc2Cl)cc1,i,i,i,i,38,i,i,i,i,i,i
OC1(c2ccc(F)cc2)CCN(Cc2cc(Cl)c3c(c2)OCO3)CC1,i,nt,nt,i,nt,nt,nt,nt,nt,nt,nt
CC(C)Cn1c(N)c(C(=O)COC(=O)c2cnc(Cl)c(Cl)c2)c(=O)n(C)c1=O,i,i,i,i,42,nt,i,42,33,24,i
CC(C)N=C1NN=C(c2ccc(Cl)c(Cl)c2)CS1,i,i,i,i,49,nt,i,i,i,i,i
CC(=O)Nc1ccc(S(=O)(=O)NCCC(=O)NCCc2ccc(F)cc2)cc1,i,i,i,i,62,i,i,i,i,i,i
CCOc1ccc(Nc2nc(Nc3ccc(O)cc3)nc(C)c2[N+](=O)[O-])cc1,i,i,i,i,40,nt,i,i,i,16,i

# Screening results: PubChem BioAssay, several laboratories
